Legend:
[1] = target: Kappa-type opioid receptor (Cavia porcellus, UniProt P41144); test: Displacement of [3H]U69593 from […] kappa opioid receptor in guinea pig cerebella by liquid scintillation counting
[2] = organism: Rattus norvegicus; test: Selectivity ratio of Ki for delta opioid receptor in Sprague-Dawley rat brain to Ki for mu opioid receptor in Sprague-Dawley rat brain
[3] = Selectivity ratio of Ki for kappa opioid receptor in guinea pig cerebella to Ki for mu opioid receptor in Sprague-Dawley rat brain
[4] = target: Delta-type opioid receptor (Rattus norvegicus, UniProt P33533); test: Displacement of [3H]DPDPE from Sprague-Dawley rat delta opioid receptor by liquid scintillation counting
[5] = target: Mu-type opioid receptor (Rattus norvegicus, UniProt P33535); test: Displacement of [3H]DAMGO from Sprague-Dawley rat mu opioid receptor by liquid scintillation counting
[6] = tested on: Rattus norvegicus; test: Antinociceptive activity in sc dosed Sprague-Dawley rat assessed as thermal-stimulus-induced tail flick latency after 100 mins; assay type: functional
Outline: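 Male Sprague–Dawley rats (180–200 g) habituated the day before. Radiant-heat IR on lower third of tail. Basal latency 3–4 s, mean of three readings 5 min apart. Cut-off 10 s. Compound given sc, and latencies read at 20, 40, 60, 80 and 100 min. Blinded. ED50 from linear regression of dose–effect, with 95% confidence limits.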

[7] = target: T1, Delta-type opioid receptor (Homo sapiens, UniProt P41143); test: Agonist activity at delta opioid expressed in HEK293 cells assessed as inhibition of forskolin-stimulated cAMP accumulation; assay type: functional, cell-based
[8] = target: T2, Mu-type opioid receptor (Homo sapiens, UniProt P35372); test: Agonist activity at mu opioid expressed in HEK293 cells assessed as inhibition of forskolin-stimulated cAMP accumulation at 1 pM to 10 uM relative to control; assay type: functional, cell-based
[9] = target: T1, Delta-type opioid receptor; test: Agonist activity at delta opioid expressed in HEK293 cells assessed as inhibition of forskolin-stimulated cAMP accumulation at 1 pM to 10 uM relative to control; assay type: functional, cell-based
[10] = target: T2, Mu-type opioid receptor; test: Agonist activity at mu opioid expressed in HEK293 cells assessed as inhibition of forskolin-stimulated cAMP accumulation; assay type: functional, cell-based

Kappa-type opioid receptor, sequence (P41144 whole entry): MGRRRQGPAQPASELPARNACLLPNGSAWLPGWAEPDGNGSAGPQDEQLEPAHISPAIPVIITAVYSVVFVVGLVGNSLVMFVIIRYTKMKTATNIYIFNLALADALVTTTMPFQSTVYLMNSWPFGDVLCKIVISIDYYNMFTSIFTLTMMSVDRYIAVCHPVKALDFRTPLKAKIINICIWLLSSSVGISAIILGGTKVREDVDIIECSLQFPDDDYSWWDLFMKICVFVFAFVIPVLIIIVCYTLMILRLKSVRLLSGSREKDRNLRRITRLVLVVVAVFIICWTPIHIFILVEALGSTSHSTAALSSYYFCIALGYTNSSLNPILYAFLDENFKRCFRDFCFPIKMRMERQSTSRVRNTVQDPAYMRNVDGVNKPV
Delta-type opioid receptor (Rattus norvegicus, UniProt P33533), sequence (P33533 whole entry): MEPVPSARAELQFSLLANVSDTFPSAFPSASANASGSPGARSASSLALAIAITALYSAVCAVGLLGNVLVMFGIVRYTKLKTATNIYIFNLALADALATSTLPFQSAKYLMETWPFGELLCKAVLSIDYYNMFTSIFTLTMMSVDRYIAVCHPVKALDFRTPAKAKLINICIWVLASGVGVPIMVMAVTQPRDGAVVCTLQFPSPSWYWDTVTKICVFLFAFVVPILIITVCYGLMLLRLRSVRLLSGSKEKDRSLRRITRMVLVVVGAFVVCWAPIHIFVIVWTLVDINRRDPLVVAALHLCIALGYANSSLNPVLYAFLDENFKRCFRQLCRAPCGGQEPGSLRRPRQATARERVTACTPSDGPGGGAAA
Mu-type opioid receptor (Rattus norvegicus, UniProt P33535), sequence (P33535 whole entry): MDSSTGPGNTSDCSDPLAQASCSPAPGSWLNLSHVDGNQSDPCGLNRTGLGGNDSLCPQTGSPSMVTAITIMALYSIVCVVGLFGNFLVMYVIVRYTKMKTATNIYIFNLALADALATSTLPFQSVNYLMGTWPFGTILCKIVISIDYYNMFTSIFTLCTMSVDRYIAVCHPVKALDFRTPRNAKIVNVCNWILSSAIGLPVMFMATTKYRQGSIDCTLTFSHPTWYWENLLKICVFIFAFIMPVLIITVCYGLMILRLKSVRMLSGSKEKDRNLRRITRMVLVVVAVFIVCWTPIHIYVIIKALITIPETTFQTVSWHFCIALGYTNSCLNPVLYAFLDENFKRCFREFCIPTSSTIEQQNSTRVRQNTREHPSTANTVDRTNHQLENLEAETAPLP
T2 sequence (P35372 whole entry): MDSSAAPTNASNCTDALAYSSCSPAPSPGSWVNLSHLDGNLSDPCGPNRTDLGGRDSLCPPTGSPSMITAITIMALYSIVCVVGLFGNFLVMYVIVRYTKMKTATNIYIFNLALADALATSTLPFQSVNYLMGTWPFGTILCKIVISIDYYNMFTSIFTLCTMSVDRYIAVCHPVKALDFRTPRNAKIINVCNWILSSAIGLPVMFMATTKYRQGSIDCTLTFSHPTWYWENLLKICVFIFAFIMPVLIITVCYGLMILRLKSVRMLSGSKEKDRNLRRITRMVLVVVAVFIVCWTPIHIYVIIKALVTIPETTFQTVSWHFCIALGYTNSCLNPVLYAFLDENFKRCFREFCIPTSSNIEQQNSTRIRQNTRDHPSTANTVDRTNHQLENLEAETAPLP
T1 sequence (P41143 whole entry): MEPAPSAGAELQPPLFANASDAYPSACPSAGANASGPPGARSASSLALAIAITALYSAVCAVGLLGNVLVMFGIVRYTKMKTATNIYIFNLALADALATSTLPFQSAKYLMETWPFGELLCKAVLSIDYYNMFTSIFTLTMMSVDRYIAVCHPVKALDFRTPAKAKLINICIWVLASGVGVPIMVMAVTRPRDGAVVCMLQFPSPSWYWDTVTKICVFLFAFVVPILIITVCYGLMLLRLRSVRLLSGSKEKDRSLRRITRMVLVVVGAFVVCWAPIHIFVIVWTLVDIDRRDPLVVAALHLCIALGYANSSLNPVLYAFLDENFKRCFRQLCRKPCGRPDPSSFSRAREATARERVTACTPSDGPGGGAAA

Compound | Ki [1] [nM] | Ratio Ki [2] | Ratio Ki [3] | Ki [4] [nM] | Ki [5] [nM] | ED50 [6] [mg/kg] | IC50 [7] [nM] | Imax [8] [%] | Imax [9] [%] | IC50 [10] [nM]
C[C@H]1CN(CC(=O)N(C)c2ccccc2)[C@@H]2Cc3ccc(O)cc3[C@]1(C)C2 | 339 | > 3.6 | 0.24 | > 5000 | 1370 |  |  |  |  | 
C[C@H]1CN(CCC(=O)NC(C)(C)C)[C@@H]2Cc3ccc(O)cc3[C@]1(C)C2 | 422 | > 13.4 | 1.1 | > 5000 | 372 |  |  |  |  | 
CCN(C(=O)CCN1C[C@H](C)[C@@]2(C)C[C@H]1Cc1ccc(O)cc12)c1ccccc1 | 70 | > 36.7 | 0.51 | > 5000 | 136 |  |  |  |  | 
C[C@H]1CN(CC(=O)Nc2ccccc2)[C@@H]2Cc3ccc(O)cc3[C@]1(C)C2 | > 5000 | > 6.9 | > 6.9 | > 5000 | 722 |  |  |  |  | 
C[C@H]1CN(CCC(=O)N(C)c2ccccc2)[C@@H]2Cc3ccc(O)cc3[C@]1(C)C2 | 261 | > 76.9 | 4 | > 5000 | 65 |  |  |  |  | 
C[C@H]1CN(CCC(=O)NCc2ccccc2)[C@@H]2Cc3ccc(O)cc3[C@]1(C)C2 | 237 | > 47.6 | 2.2 | > 5000 | 105 |  |  |  |  | 
CN1CC[C@]23c4c5ccc(O)c4O[C@H]2[C@@H](O)C=C[C@H]3[C@H]1C5 [MORPHINE] |  |  |  |  |  | 2.7 |  |  |  | 
CCN(C(=O)CN1C[C@H](C)[C@@]2(C)C[C@H]1Cc1ccc(O)cc12)c1ccccc1 | 335 | > 4.4 | 0.29 | > 5000 | 1120 |  |  |  |  | 
C[C@H]1CN(CC(=O)NC2CCCCC2)[C@@H]2Cc3ccc(O)cc3[C@]1(C)C2 | 612 | > 1.7 | 0.2 | > 5000 | 2930 |  |  |  |  | 
C[C@H]1CN(CCC(=O)Nc2ccccc2)[C@@H]2Cc3ccc(O)cc3[C@]1(C)C2 | 110 | 33.8 | 132 | 29.1 | 0.83 | 2.03 | 12 | 73 | 83 | 4.8
C[C@@H](NC(=O)[C@@H](N)Cc1ccc(O)cc1)C(=O)NCC(=O)N(C)[C@@H](Cc1ccccc1)C(=O)NCCO [DAMGO] | > 5000 |  |  | 2670 |  |  |  |  |  | 
C[C@H]1CN(CCC(=O)NC2CCCCC2)[C@@H]2Cc3ccc(O)cc3[C@]1(C)C2 | 501 | > 89.2 | 8.9 | > 5000 | 56 |  |  |  |  | 
C[C@H]1CN(CCC(=O)NCC2CCCCC2)[C@@H]2Cc3ccc(O)cc3[C@]1(C)C2 | 134 | > 46.7 | 1.2 | > 5000 | 107 |  |  |  |  | 

Source: ChEMBL document CHEMBL1250436, “Evaluation of N-substitution in 6,7-benzomorphan compounds” (Bioorg Med Chem, 2010)
